Measured values as given in ChEMBL document CHEMBL4033714, “Discovery of BI 135585, an in vivo efficacious oxazinanone-based 11β hydroxysteroid dehydrogenase type 1 inhibitor” (Bioorg Med Chem, 2017).
≈ marks a conversion by molar mass, not a printed value.

Key:
[1] = molecular target: Cytochrome P450 2D6 (Homo sapiens, UniProt P10635); assay: Inhibition of CYP2D6 (unknown origin); format: ADME
[2] = tested on: Cynomolgus monkey; assay: Dose normalized AUC in iv dosed cynomolgus monkey; format: ADME, organism-based, Macaca fascicularis; settings: in vivo
[3] = Half life in rat liver microsomes; format: ADME, microsome
[4] = molecular target: CYP3A4 (Homo sapiens, UniProt P08684); assay: Inhibition of recombinant CYP3A4 (unknown origin); format: ADME; settings: recombinant CYP3A4
[5] = Aqueous solubility of the compound; format: physicochemical; settings: aqueous medium; read-out: solubility
How it was run: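 Solubility measured in water, with each compound tested as amorphous material.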

[6] = Half life in human liver microsomes; format: ADME, microsome
[7] = molecular target: Voltage-gated inwardly rectifying potassium channel KCNH2 (Homo sapiens, UniProt Q12809); assay: Inhibition of human ERG
[8] = molecular target: CYP2C9 (Homo sapiens, UniProt P11712); assay: Inhibition of CYP2C9 (unknown origin); format: ADME
[9] = Half life in cynomolgus monkey liver microsomes; format: ADME, Macaca fascicularis, microsome
[10] = molecular target: hERG (Homo sapiens, UniProt Q12809); assay: Inhibition of human ERG at 10 uM by patch clamp assay relative to control
[11] = Mean residence time in iv dosed cynomolgus monkey; format: ADME, organism-based, Macaca fascicularis; settings: in vivo
[12] = Clearance in iv dosed cynomolgus monkey; format: ADME, organism-based, Macaca fascicularis; settings: in vivo
[13] = Volume of distribution at steady state in iv dosed cynomolgus monkey; format: ADME, organism-based, Macaca fascicularis; settings: in vivo, read-out: Vdss
[14] = Mean residence time in po dosed cynomolgus monkey; format: ADME, organism-based, Macaca fascicularis; settings: in vivo
[15] = Oral bioavailability in cynomolgus monkey; format: ADME, organism-based, Macaca fascicularis; settings: in vivo
[16] = molecular target: T1, 11-beta-hydroxysteroid dehydrogenase type 2 (Homo sapiens, UniProt P80365); assay: Inhibition of 11beta-HSD2 (unknown origin)
T1 sequence (P80365 whole entry): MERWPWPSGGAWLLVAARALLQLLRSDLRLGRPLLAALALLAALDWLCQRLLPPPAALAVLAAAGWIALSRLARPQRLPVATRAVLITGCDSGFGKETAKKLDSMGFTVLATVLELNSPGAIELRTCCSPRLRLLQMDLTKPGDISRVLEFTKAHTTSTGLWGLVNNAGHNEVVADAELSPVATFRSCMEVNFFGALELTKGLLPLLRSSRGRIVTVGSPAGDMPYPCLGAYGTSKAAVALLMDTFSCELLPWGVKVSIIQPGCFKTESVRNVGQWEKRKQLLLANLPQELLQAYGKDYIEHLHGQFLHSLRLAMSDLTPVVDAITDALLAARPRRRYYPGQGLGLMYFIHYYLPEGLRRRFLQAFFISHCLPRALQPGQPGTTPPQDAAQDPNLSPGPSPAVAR

[17] = molecular target: T2, 3 beta-hydroxysteroid dehydrogenase/Delta 5-->4-isomerase type 2 (Homo sapiens, UniProt P26439); assay: Inhibition of 3beta-HSD2 (unknown origin)
T2 sequence (P26439 whole entry): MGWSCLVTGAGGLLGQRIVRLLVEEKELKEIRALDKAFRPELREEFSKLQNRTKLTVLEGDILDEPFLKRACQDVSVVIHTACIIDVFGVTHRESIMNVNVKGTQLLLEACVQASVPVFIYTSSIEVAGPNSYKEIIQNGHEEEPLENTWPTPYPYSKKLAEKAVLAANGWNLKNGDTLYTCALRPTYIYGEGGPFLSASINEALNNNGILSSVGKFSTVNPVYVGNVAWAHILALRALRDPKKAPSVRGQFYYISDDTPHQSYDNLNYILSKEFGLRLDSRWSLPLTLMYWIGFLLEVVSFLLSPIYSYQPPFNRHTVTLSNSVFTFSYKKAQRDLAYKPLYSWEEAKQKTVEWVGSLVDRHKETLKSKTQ

[18] = molecular target: T3, 17-beta-hydroxysteroid dehydrogenase type 1 (Homo sapiens, UniProt P14061); assay: Inhibition of 17beta-HSD1 (unknown origin)
T3 sequence (P14061 whole entry): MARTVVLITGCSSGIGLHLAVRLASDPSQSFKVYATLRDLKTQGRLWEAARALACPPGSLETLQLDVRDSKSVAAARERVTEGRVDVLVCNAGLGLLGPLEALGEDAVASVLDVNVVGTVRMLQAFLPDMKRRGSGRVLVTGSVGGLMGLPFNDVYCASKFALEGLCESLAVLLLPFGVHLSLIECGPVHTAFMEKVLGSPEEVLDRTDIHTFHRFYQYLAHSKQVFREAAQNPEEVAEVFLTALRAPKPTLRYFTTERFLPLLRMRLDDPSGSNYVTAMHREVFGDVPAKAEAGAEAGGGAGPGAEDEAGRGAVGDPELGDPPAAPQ

[19] = molecular target: T4, Nuclear receptor subfamily 1 group I member 2 (Homo sapiens, UniProt O75469); assay: Inhibition of PXR (unknown origin); format: ADME
T4 sequence (O75469 whole entry): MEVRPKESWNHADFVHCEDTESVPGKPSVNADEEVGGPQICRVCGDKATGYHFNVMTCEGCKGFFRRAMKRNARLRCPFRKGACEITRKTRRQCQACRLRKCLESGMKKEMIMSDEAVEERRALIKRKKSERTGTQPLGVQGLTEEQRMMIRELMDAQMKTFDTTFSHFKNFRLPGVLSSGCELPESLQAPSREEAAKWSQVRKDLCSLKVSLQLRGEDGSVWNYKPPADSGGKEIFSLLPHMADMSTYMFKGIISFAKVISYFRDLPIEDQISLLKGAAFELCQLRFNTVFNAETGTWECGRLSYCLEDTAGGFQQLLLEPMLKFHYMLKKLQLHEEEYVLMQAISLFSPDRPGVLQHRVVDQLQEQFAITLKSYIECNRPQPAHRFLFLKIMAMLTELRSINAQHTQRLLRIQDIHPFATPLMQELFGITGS

[20] = Partition coefficient, log P of the compound; format: physicochemical; settings: octanol/water
[21] = Protein binding in human plasma; format: ADME, cell-free; settings: read-out: PPB (converted)
[22] = tested on: Cynomolgus monkey; assay: In-vivo inhibition of 11beta-HSD1 in cynomolgus monkey perirenal adipose tissue assessed as reduction in cortisol level at 1 mg/kg, po using [2H]-cortisone as substrate after 22 hrs by HPLC analysis relative to control; format: functional; settings: Macaca fascicularis
How it was run: (§1)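 Cynomolgus monkeys were dosed orally. Perirenal and abdominal subcutaneous adipose tissue was then taken, and cortisone-to-cortisol conversion was measured ex vivo. Reduction in cortisol is expressed relative to vehicle-treated animals.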

[23] = tested on: Cynomolgus monkey; assay: In-vivo inhibition of 11beta-HSD1 in cynomolgus monkey perirenal adipose tissue assessed as reduction in cortisol level at 3 mg/kg, po using [2H]-cortisone as substrate after 22 hrs by HPLC analysis relative to control; format: functional; settings: Macaca fascicularis; how it was run: as §1
[24] = tested on: Cynomolgus monkey; assay: In-vivo inhibition of 11beta-HSD1 in cynomolgus monkey abdominal subcutaneous adipose tissue assessed as reduction in cortisol level at 1 mg/kg, po using [2H]-cortisone as substrate after 22 hrs by HPLC analysis relative to control; format: functional; settings: Macaca fascicularis; how it was run: as §1
[25] = tested on: Cynomolgus monkey; assay: In-vivo inhibition of 11beta-HSD1 in cynomolgus monkey abdominal subcutaneous adipose tissue assessed as reduction in cortisol level at 3 mg/kg, po using [2H]-cortisone as substrate after 22 hrs by HPLC analysis relative to control; format: functional; settings: Macaca fascicularis; how it was run: as §1

Chain of hERG (Q12809 whole entry): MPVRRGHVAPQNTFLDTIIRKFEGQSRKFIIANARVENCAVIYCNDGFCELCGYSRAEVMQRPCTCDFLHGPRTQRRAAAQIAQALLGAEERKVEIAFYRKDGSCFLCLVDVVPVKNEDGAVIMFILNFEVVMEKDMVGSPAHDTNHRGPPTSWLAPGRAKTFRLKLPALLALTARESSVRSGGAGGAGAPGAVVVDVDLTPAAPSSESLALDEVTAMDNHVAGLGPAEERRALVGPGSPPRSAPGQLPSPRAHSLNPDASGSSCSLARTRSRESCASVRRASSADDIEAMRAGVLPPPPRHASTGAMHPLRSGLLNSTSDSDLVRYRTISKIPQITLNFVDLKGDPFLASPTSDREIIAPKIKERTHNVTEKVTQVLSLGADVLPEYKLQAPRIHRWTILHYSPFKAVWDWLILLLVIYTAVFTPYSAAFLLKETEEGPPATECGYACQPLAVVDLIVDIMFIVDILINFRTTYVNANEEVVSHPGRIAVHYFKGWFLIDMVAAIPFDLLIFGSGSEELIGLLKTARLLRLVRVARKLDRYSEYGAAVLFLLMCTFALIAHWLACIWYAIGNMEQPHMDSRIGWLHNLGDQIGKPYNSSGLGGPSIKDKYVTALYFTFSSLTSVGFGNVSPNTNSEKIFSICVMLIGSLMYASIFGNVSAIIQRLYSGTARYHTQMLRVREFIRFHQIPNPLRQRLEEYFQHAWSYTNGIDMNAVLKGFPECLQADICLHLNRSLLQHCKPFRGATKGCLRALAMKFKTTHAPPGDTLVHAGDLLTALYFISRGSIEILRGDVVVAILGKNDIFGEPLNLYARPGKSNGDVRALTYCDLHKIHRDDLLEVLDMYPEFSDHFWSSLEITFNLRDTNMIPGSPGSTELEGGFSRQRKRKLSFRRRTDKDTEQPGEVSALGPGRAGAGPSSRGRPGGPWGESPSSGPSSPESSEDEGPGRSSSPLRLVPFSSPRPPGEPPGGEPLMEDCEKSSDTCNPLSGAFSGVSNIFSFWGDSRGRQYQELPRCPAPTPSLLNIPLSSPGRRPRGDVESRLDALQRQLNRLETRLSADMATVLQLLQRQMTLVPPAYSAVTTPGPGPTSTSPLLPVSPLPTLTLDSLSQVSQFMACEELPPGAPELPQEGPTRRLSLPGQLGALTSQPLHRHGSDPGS
Chain of Voltage-gated inwardly rectifying potassium channel KCNH2 (Q12809 whole entry): as above
Chain of Cytochrome P450 2D6 (P10635 whole entry): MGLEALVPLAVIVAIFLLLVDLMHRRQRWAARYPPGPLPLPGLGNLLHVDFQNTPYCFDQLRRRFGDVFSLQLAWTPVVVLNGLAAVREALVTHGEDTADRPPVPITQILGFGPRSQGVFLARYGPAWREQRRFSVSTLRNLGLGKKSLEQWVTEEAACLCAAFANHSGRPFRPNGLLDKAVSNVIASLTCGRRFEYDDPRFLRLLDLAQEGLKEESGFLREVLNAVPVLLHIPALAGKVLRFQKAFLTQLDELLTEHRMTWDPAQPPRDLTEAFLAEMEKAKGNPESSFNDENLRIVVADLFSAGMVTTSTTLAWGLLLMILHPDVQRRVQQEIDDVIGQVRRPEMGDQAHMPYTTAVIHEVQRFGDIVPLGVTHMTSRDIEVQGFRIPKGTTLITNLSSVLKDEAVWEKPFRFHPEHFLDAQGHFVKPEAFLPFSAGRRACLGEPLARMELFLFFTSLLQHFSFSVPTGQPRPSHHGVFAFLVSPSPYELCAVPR
Chain of CYP2C9 (P11712 whole entry): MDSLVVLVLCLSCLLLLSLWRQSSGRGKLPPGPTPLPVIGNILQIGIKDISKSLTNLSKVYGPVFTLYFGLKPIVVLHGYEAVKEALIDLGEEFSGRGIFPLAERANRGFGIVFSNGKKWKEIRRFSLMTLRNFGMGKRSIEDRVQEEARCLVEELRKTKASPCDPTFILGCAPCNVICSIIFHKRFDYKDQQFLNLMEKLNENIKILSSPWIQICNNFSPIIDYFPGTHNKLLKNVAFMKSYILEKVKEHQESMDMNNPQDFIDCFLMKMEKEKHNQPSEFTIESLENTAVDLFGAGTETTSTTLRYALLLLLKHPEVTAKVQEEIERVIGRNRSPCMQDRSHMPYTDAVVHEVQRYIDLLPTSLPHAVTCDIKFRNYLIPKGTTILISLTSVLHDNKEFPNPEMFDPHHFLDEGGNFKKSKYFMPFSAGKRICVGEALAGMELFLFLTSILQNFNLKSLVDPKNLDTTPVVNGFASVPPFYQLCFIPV
Chain of CYP3A4 (P08684 whole entry): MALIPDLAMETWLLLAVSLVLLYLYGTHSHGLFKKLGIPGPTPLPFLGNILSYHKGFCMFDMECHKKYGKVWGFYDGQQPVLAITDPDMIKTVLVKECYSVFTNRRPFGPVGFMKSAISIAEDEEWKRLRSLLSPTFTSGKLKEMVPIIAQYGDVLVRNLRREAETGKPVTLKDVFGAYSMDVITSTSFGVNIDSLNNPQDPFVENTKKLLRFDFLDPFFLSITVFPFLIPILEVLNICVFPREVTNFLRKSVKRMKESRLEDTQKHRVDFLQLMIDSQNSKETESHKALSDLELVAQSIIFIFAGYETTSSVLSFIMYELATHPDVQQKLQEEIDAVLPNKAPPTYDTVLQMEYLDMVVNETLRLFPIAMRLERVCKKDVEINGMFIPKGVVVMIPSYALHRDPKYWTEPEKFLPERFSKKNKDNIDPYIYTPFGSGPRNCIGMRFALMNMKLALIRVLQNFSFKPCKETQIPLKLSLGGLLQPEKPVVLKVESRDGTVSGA

C[C@@H](c1ccc(-c2ccn(C)c(=O)c2)cc1)N1CC[C@](CC(C)(C)O)(c2ccccc2)OC1=O
IC50 [1]: > 50 µM
AUC/dose [2]: 2500 nM·h
half-life [3]: > 1.5 h
IC50 [4]: > 50 µM
solubility [5]: 220 µg/mL (≈ 478 µM)
half-life [6]: > 1.5 h
IC50 [7]: > 100 µM
IC50 [8]: > 50 µM
half-life [9]: > 1.5 h
inhibition at 10 µM [10]: < 10%
MRT [11]: 5.5 h
clearance [12]: 7.5 mL/min/kg
Vd [13]: 2.5 L/kg
MRT [14]: 8.7 h
bioavailability [15]: 54%
IC50 [16]: > 10 µM
IC50 [17]: > 10 µM
IC50 [18]: > 10 µM
EC50 [19]: > 10 µM
logP [20]: 2.6
fraction unbound [21]: 0.084
inhibition in vivo at 1 mg/kg [22]: 67%
inhibition in vivo at 3 mg/kg [23]: 90%
inhibition in vivo at 1 mg/kg [24]: 67%
inhibition in vivo at 3 mg/kg [25]: 95%
